Measured values taken from ChEMBL document CHEMBL3272109, “3-Substituted pyrazole derivatives as inhibitors and inactivators of liver alcohol dehydrogenase” (J Med Chem, 1979).
Active and inactive are the calls of the source. The calls are words filed in the database; no cut-off is given here.

Columns and labels:
Alcohol dehydrogenase = Alcohol dehydrogenase (Equus caballus, UniProt P00327+P00328); assay: Inhibition of horse liver alcohol dehydrogenase using ethanol as substrate assessed as dissociation constant by spectrophotometric titration in presence of 1 mM NAD+
Summary of the method: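 Difference titration at 300 nm, 0.1 M sodium phosphate pH 7.0, 25 °C, 1 mM NAD⁺, in a double-sector cuvette (0.438-mm path) against a separated-sector reference. Either 19–27 μM enzyme was titrated with pyrazole, or 100 μM pyrazole was titrated with enzyme. Kd from a Scatchard least-squares fit; SD of three determinations.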

[1] = target: T1, Alcohol dehydrogenase (Equus caballus) (UniProt P00327+P00328); assay: Reversible inhibition of horse liver alcohol dehydrogenase using ethanol as substrate by stopped-flow method in presence of 1 mM NAD+
[2] = target: T1, Alcohol dehydrogenase (Equus caballus); assay: Competitive inhibition of horse liver alcohol dehydrogenase using ethanol as substrate by spectrophotometric titration in presence of 1 mM NAD+
Summary of the method: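 Purified horse liver EE isoenzyme, dialysed and gel-filtered free of ethanol; 10 nM enzyme. Ethanol varied at 0.4–2 mM with NAD⁺ fixed at 1 mM, in 33 mM sodium phosphate pH 7, 25 °C. Rates recorded spectrophotometrically. Constants come from fitting to the competitive inhibition equation; errors are standard errors of the fit.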

[3] = target: T1, Alcohol dehydrogenase (Equus caballus); assay: Reversible inhibition of horse liver alcohol dehydrogenase using ethanol as substrate at 1 mM measured after 100-fold dilution in presence of NAD+; parameters: scale not given: the % may be the effect or the level left
[4] = target: T1, Alcohol dehydrogenase (Equus caballus); assay: Reversible inhibition of horse liver alcohol dehydrogenase using ethanol as substrate assessed as remaining enzyme activity at 1 mM by stopped-flow method in presence of 1 mM NAD+
[5] = target: T1, Alcohol dehydrogenase (Equus caballus); assay: Reversible inhibition of horse liver alcohol dehydrogenase using ethanol as substrate assessed as increase in enzyme activity at 1 mM measured after 40 mins of 100-fold dilution by stopped-flow method in presence of NAD+; parameters: scale not given: the % may be the effect or the level left
Summary of the method: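 0.94 μN enzyme was preincubated with 1 mM NAD⁺ and 1 mM pyrazole, then diluted 100-fold into assay mix (0.55 M ethanol, 1.75 mM NAD⁺, pH 9, 25 °C). NAD⁺ reduction followed at 340 nm for 40 min. Rates were taken as tangents at various times and expressed versus the original activity; an apparent first-order dissociation rate constant was derived.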

[6] = target: T1, Alcohol dehydrogenase (Equus caballus); assay: Inactivation of horse liver alcohol dehydrogenase using ethanol as substrate at 10 mM up to 5 mins by spectrophotometric titration
Summary of the method: (§1)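 Enzyme (1 mg/mL) incubated with reagent under 5 min in 0.1 M Na₂P₂O₇ adjusted to pH 8.0 with H₃PO₄, 25 °C, with NAD⁺ where stated. Then 10 μL of reaction mixture diluted into 1 mL standard assay mixture, and the initial velocity of NADH production measured. Activity is given relative to the original.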

[7] = target: T1, Alcohol dehydrogenase (Equus caballus); assay: Inactivation of horse liver alcohol dehydrogenase using ethanol as substrate at 10 to 200 mM up to 5 mins by spectrophotometric titration in presence of 1 mM NAD+; summary of the method: as §1
[8] = target: T1, Alcohol dehydrogenase (Equus caballus); assay: Inactivation of horse liver alcohol dehydrogenase using ethanol as substrate at 200 mM up to 5 mins by spectrophotometric titration; summary of the method: as §1
[9] = target: T1, Alcohol dehydrogenase (Equus caballus); assay: Reversible inhibition of horse liver alcohol dehydrogenase using ethanol as substrate assessed as reduction in enzyme activity at 0.1 mM compound in diluted assay mixture measured after 20 to 40 mins by stopped-flow method in presence of NAD+

| Kd (Alcohol dehydrogenase) | inhibition [2] | Compound | further results |
| --- | --- | --- | --- |
| 0.2 µM |  | c1cn[nH]c1 [PYRAZOLE] | Activity [1]: 3 ×10⁵ /M/s |
| 170 µM | Active | OCCc1cc[nH]n1 |  |
| 0.02 µM |  | ClCCCc1cn[nH]c1 |  |
| 0.56 µM |  | OCCCc1cn[nH]c1 |  |
| 200 µM | Active | ClCCc1cc[nH]n1 | Activity [3]: 10%; Activity [4]: 67%; Activity [5]: ≥ 48% |
| 6500 µM | Active | O=C(O)c1cc[nH]n1 |  |
| 0.013 µM |  | Cc1cn[nH]c1 [FOMEPIZOLE] |  |
| 125 µM | Active | Cc1cc[nH]n1 |  |
| 150 µM | Active | OCc1cc[nH]n1 |  |
| 60 µM | Active | OCCCc1cc[nH]n1 |  |
| 5100 µM | Active | CC(=O)c1cc[nH]n1 |  |
| 40 µM | Active | ClCCCc1cc[nH]n1 | inhibition [9]: 52%; Activity [3]: 10%; Activity [4]: 67%; Activity [5]: ≥ 48% |
| 3.6 µM |  | OCc1cn[nH]c1 |  |
| 0.77 µM |  | OCCc1cn[nH]c1 |  |

| Compound | Kd (Alcohol dehydrogenase) | inhibition [2] | further results |
| --- | --- | --- | --- |
| ClCc1cn[nH]c1 | 2.7 µM |  |  |
| ClCc1cc[nH]n1 |  | Active | Activity [6]: 36%; Activity [7]: inactive; Activity [8]: 98% |
